Data as given in ChEMBL document CHEMBL4017509, “A Dual Modulator of Farnesoid X Receptor and Soluble Epoxide Hydrolase To Counter Nonalcoholic Steatohepatitis” (J Med Chem, 2017).
Activity calls are given as the source filed them. No cut-off for these calls is given here.

Legend:
Bile acid receptor = target: T1, Bile acid receptor (Homo sapiens, UniProt Q96RI1); assay: Transactivation of human FXR expressed in human HeLa cells co-expressing BSEP after 24 hrs by dual-glo luciferase reporter gene assay; type: cell-based
T1 sequence (Q96RI1 whole entry): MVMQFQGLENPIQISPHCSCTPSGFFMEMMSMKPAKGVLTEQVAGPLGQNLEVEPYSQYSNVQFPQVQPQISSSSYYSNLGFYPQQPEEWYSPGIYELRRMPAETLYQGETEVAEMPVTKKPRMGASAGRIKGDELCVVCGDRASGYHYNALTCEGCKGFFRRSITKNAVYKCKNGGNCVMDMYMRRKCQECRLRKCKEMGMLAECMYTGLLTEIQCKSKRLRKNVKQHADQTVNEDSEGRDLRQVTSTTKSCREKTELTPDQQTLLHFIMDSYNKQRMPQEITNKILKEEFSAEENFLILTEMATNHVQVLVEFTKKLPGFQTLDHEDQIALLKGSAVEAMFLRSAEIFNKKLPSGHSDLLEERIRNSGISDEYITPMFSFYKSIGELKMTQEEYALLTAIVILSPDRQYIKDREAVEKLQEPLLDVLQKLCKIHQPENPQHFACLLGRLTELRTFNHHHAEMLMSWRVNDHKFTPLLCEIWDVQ
How it was run: (§1)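 HeLa cells in DMEM/10% FCS at 37 °C, 5% CO2; switched to 0.5% charcoal-stripped FCS before calcium phosphate co-transfection with pcDNA3-hFXR, pSG5-hRXR, BSEP promoter–firefly luciferase reporter and pRL-SV40 renilla. Compound in 0.1% DMSO, phenol red-free medium, 24 h.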

[1] = target: T2, Bile acid receptor (Homo sapiens) (UniProt Q96RI1); assay: Transactivation of human FXR expressed in human HeLa cells co-expressing BSEP at 50 uM after 24 hrs by dual-glo luciferase reporter gene assay relative to GW4064; type: cell-based; how it was run: as §1
T2 sequence (whole entry): T1 sequence (Q96RI1 whole entry)

[2] = target: T3, Bifunctional epoxide hydrolase 2 (Homo sapiens, UniProt P34913); assay: Inhibition of recombinant human sEH using PHOME as substrate preincubated for 30 mins followed by substrate addition measured for 30 mins by fluorescence photometric method
T3 sequence (P34913 whole entry): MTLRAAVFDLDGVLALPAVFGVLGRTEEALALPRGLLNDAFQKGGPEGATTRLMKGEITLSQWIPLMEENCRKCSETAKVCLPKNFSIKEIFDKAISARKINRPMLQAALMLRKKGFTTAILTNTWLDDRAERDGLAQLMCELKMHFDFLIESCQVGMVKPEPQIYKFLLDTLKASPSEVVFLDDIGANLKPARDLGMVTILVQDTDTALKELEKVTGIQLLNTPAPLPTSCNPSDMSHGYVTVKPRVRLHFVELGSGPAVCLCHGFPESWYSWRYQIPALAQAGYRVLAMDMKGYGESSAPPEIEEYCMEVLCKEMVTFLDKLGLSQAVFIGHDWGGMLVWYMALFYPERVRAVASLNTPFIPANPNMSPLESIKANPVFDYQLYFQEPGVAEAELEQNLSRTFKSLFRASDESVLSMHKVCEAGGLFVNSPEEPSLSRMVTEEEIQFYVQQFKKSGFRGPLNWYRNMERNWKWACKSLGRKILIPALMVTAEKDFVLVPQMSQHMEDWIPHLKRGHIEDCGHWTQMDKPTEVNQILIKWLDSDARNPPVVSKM
How it was run: (§2)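 Recombinant human sEH in Bis-Tris buffer pH 7, 0.1 mg/mL BSA, 0.01% Triton X-100 (final), preincubated 30 min at room temperature with compound (1% DMSO final). PHOME added at 50 μM final; 6-methoxynaphthaldehyde fluorescence read each minute for 30 min.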

[3] = target: T4, Bifunctional epoxide hydrolase 2 (Homo sapiens) (UniProt P34913); assay: Inhibition of recombinant human sEH at 50 uM using PHOME as substrate preincubated for 30 mins followed by substrate addition measured for 30 mins by fluorescence photometric method; how it was run: as §2
T4 sequence (whole entry): T3 sequence (P34913 whole entry)

Liver = assay: Drug level in Sprague-Dawley rat liver microsomes treated with 4-(tert-Butyl)-N-(2-chloro-4-(methylsulfonamido)benzyl)-benzamide at 10 uM preincubated with NADPH regenerating system for 5 mins followed by addition of liver microsomes by LC-MS/MS method; type: ADME, microsome
[4] = target: T4, Bifunctional epoxide hydrolase 2 (Homo sapiens); assay: Inhibition of sEH in human HepG2 cells assessed as NF-kappaB mRNA expression at 1 uM after 8 to 16 hrs by SYBR green based qRT-PCR analysis relative to DMSO control; type: cell-based
How it was run: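 HepG2 cells treated with compound or 0.1% DMSO vehicle; NF-κB mRNA quantified by SYBR Green qRT-PCR, comparative ΔΔCt with GAPDH reference; expressed as % of vehicle (100%).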

Row | SMILES | EC50 (Bile acid receptor) [nM] | Emax [1] | IC50 ([2]; read-out: IC50) [nM] | inhibition [3] [%] | Drug metabolism (Liver) | inhibition [4] [%] | IC50 [2]
1 | CC(C)(C)c1ccc(C(=O)NCc2ccc(C(=O)O)c(F)c2)cc1 | 140 | 28% | 20300 |  |  |  | 
2 | CC(=O)NS(=O)(=O)c1ccc(CNC(=O)c2ccc(C(C)(C)C)cc2)cc1 |  | inactive | 12700 |  |  |  | 
3 | CN(C)C(=O)c1ccc(CNC(=O)c2ccc(C(C)(C)C)cc2)cc1 | 170 | 17% | 4600 |  |  |  | 
4 | CC(C)(C)c1ccc(C(=O)NCc2ccc(-c3nnn[nH]3)cc2)cc1 | 120 | 23% | 18200 |  |  |  | 
5 | CC(NC(=O)c1ccc(C(C)(C)C)cc1)c1ccc(C(=O)O)cc1 (centres undefined) | 76 | 24% |  | 37 |  |  | 
6 | CC(C)(C)c1ccc(C(=O)NCc2ccc(C(=O)O)c(Cl)c2)cc1 | 8.8 | 21% |  | 50 |  |  | 
7 | CC(C)(C)c1ccc(C(=O)NCc2ccc(N)cc2)cc1 |  | inactive | 3500 |  |  |  | 
8 | CC(C)(C)c1ccc(C(=O)NCc2ccc(OCC(=O)O)cc2)cc1 | 730 | 21% | 19000 |  |  |  | 
9 | O=C(O)c1ccc(CNC(=O)c2ccc(-c3ccccc3)cc2)cc1 |  | 24% |  |  |  |  | 
10 | C[S+]([O-])c1ccc(CNC(=O)c2ccc(C(C)(C)C)cc2)cc1 (centres undefined) | 1300 | 24% | 220 |  |  |  | 
11 | CC(C)(C)c1ccc(C(=O)NCc2ccc(SC(F)(F)F)cc2)cc1 | 0.4 | 19% | 390 |  |  |  | 
12 | CC(C)(C)c1ccc(C(=O)NCc2ccc(N)cc2Cl)cc1 |  |  |  |  | Metabolite_Detected |  | 
13 | CC(C)(C)c1ccc(C(=O)NCc2ccc(S(C)(=O)=O)cc2)cc1 | 3800 | 34% | 1200 |  |  |  | 
14 | O=C(O)c1ccc(CNC(=O)c2ccccc2)cc1 |  | 12% |  | 16 |  |  | 
15 | CC(C)(C)c1ccc(C(=O)NCc2ccc(NS(C)(=O)=O)cc2)cc1 | 44 | 22% | 650 |  |  |  | 
16 | C[C@@H]1C[C@H]2[C@@H]3CCC4=CC(=O)C=C[C@]4(C)[C@@]3(F)[C@@H](O)C[C@]2(C)[C@@]1(O)C(=O)CO |  |  |  |  |  | 59.4 | 
17 | CC(C)(C)c1ccc(C(=O)NCc2cccc(C(=O)O)c2)cc1 | 1700 | 14% |  | 26 |  |  | 
18 | CC(C)(C)c1ccc(C(=O)NCc2ccc(CO)cc2)cc1 |  | inactive | 2050 |  |  |  | 
19 | CC(C)(C)c1ccc(C(=O)NCc2ccc(C=O)cc2)cc1 | 5300 | 22% | 510 |  |  |  | 

Row | SMILES | EC50 (Bile acid receptor) [nM] | Emax [1] | IC50 ([2]; read-out: IC50) [nM] | inhibition [3] [%] | Drug metabolism (Liver) | inhibition [4] [%] | IC50 [2]
20 | CC(C)(C)c1ccc(C(=O)NCc2ccc(S(N)(=O)=O)cc2)cc1 | 1400 | 16% | 280 |  |  |  | 
21 | Cc1cccc(C(=O)NCc2ccc(C(=O)O)cc2)c1 |  | inactive |  | 37 |  |  | 
22 | CC(C)(C)c1ccc(NC(=O)Nc2ccc(C(=O)O)cc2)cc1 | 3800 | 14% | 18500 |  |  |  | 
23 | Cc1ccc(C(=O)NCc2ccc(C(=O)O)cc2)cc1 |  | 15% |  | 24 |  |  | 
24 | CCOc1ccc(CNC(=O)c2ccc(C(C)(C)C)cc2)cc1 | 160 | 31% | 570 |  |  |  | 
25 | O=C(O)c1ccc(CNC(=O)C2CCCCC2)cc1 |  | inactive |  | 37 |  |  | 
26 | COc1ccc(CNC(=O)c2ccc(C(C)(C)C)cc2)cc1 | 150 | 19% | 430 |  |  |  | 
27 | CC(C)(C)c1ccc(C(=O)NCc2ccc(CC(=O)O)cc2)cc1 | 6400 | 19% | 20000 |  |  |  | 
28 | CC(=O)Nc1ccc(CNC(=O)c2ccc(C(C)(C)C)cc2)cc1 | 2900 | 31% | 1120 |  |  |  | 
29 | Cc1cc(C(=O)O)ccc1CNC(=O)c1ccc(C(C)(C)C)cc1 |  | inactive | 680 |  |  |  | 
30 | Cc1ccc(C(=O)NCc2ccc(C(=O)O)cc2)cc1C | 320 | 12% |  | 52 |  |  | 
31 | CC(C)(C)c1ccc(C(=O)NCc2ccc(NC(=O)C(F)(F)F)cc2)cc1 | 260 | 20% | 660 |  |  |  | 
32 | CC(C)(C)c1ccc(C(=O)NCc2ccc(C(=O)O)cc2F)cc1 | 7.8 | 26% | 1430 |  |  |  | 
33 | COc1cc(C(=O)NCc2ccc(C(=O)O)cc2)ccc1C(C)(C)C | 1200 | 23% | 5040 |  |  |  | 
34 | CC(C)(C)c1ccc(C(=O)NCc2ccc(C(N)=O)cc2)cc1 | 3800 | 27% | 1200 |  |  |  | 
35 | O=C(O)c1ccc(CNC(=O)c2cccc(-c3ccccc3)c2)cc1 | 670 | 14% | 10000 |  |  |  | 
36 | CC(C)(C)c1ccc(C(=O)NCc2ccc(C(=O)O)cc2Cl)cc1 | 7500 | 25% | 170 |  |  |  | 
37 | CC(C)(C)c1ccc(C(=O)NCc2ccc(OC(F)(F)F)cc2)cc1 | 160 | 26% | 220 |  |  |  | 
38 | O=C(O)c1ccc(CNC(=O)C2CCNCC2)cc1 |  | inactive |  | < 3 |  |  | 

Row | SMILES | EC50 (Bile acid receptor) [nM] | Emax [1] | IC50 ([2]; read-out: IC50) [nM] | inhibition [3] [%] | Drug metabolism (Liver) | inhibition [4] [%] | IC50 [2]
39 | CC(=O)c1ccc(CNC(=O)c2ccc(C(C)(C)C)cc2)cc1 | 100 | 29% | 157 |  |  |  | 
40 | CC(C)(CO)c1ccc(C(=O)NCc2ccc(NS(C)(=O)=O)cc2Cl)cc1 |  |  |  |  | Metabolite_Detected |  | 
41 | O=C(O)c1ccc(CNC(=O)c2ccccc2-c2ccccc2)cc1 |  | 22% |  | 19 |  |  | 
42 | CN(C)c1ccc(C(=O)NCc2ccc(C(=O)O)cc2)cc1 |  | inactive |  | 19 |  |  | 
43 | CC(C)(C)c1ccc(C(=O)NCc2ccc(C#N)cc2)cc1 |  | inactive | 910 |  |  |  | 
44 | Cc1cc(CNC(=O)c2ccc(C(C)(C)C)cc2)ccc1C(=O)O | 160 | 14% |  | 53 |  |  | 
45 | CNC(=O)c1ccc(CNC(=O)c2ccc(C(C)(C)C)cc2)cc1 | 340 | 29% | 1900 |  |  |  | 
46 | CSc1ccc(CNC(=O)c2ccc(C(C)(C)C)cc2)cc1 | 100 | 33% | 120 |  |  |  | 
47 | COc1ccc(C(=O)NCc2ccc(C(=O)O)cc2)cc1OC | 370 | 18% |  | 26 |  |  | 
48 | O=C(O)c1ccc(CNC(=O)c2ccc(C(F)(F)F)c(C(F)(F)F)c2)cc1 |  | inactive |  | 55 |  |  | 
49 | CC(C)(C)c1ccc(C(=O)NCc2ccc(C(=O)O)cc2)cc1 | 370 | 13% | 4200 |  |  |  | 
50 | CC(C)(C)c1ccc(C(=O)NCc2ccc(S(N)(=O)=O)cc2F)cc1 | 970 | 34% | 137 |  |  |  | 
51 | CC(C)(C)c1ccc(C(=O)NCc2ccc(CCC(=O)O)cc2)cc1 | 350 | 16% | 1630 |  |  |  | 
52 | CC(C)Oc1ccc(CNC(=O)c2ccc(C(C)(C)C)cc2)cc1 | 170 | 26% |  |  |  |  | Nd(Insoluble)
53 | Cc1ccc(C(=O)NCc2ccc(C(=O)O)cc2)c(C)c1 |  | inactive |  | 7 |  |  | 
54 | O=C(O)c1ccc(CNC(=O)c2ccc(Cl)c(Cl)c2)cc1 |  | inactive | 10500 |  |  |  | 
55 | Cc1ccccc1C(=O)NCc1ccc(C(=O)O)cc1 |  | inactive |  | 14 |  |  | 
56 | O=C(O)c1ccc(CNC(=O)c2ccc3ccccc3c2)cc1 | 1360 | 18% |  | 45 |  |  | 
